Laboratory results published in ChEMBL document CHEMBL4266056, “Discovery and Pharmacology of a Novel Somatostatin Subtype 5 (SSTR5) Antagonist: Synergy with DPP-4 Inhibition” (ACS Med Chem Lett, 2018).

Experiments:
[1] = target: T1, Somatostatin receptor type 5 (Mus musculus, UniProt O08858); experiment: Antagonist activity at mouse SSTR5 expressed in CHO-K1 cell membranes assessed as reduction in SST-28-induced inhibition of forskolin-stimulated cAMP accumulation by LANCE assay; type: functional, cell-based
T1 sequence (O08858 whole entry): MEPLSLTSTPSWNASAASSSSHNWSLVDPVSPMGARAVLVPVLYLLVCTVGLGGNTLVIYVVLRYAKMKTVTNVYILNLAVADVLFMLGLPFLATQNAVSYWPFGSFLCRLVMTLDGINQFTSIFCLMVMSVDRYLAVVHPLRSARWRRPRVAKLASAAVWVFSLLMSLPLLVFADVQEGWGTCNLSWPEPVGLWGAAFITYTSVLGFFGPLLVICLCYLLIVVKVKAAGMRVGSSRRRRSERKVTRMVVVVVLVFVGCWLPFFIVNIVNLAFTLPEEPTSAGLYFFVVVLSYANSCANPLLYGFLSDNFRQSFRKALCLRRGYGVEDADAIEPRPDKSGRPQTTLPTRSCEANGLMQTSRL

[2] = Oral bioavailability in mouse; type: ADME, organism-based; conditions: in vivo
[3] = Half life in mouse; type: ADME, organism-based; conditions: in vivo
[4] = target: T1, Somatostatin receptor type 5; experiment: Displacement of (3-125I-Tyr11)-SRIF-28 from mouse SSTR5 expressed in CHO-K1 cell membranes by filtration binding assay
[5] = target: Somatostatin receptor type 1 (Homo sapiens, UniProt P30872); experiment: Antagonist activity at human SSTR1 expressed in CHO-K1 cell membranes; type: functional, cell-based
In short: (§1)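 Counter-screen by filtration membrane binding: competitive displacement of radiolabeled SST-28 from cell membranes expressing human SSTR1, SSTR2, SSTR3 or SSTR4. The IC50 is the mean of at least duplicate experiments within a maximal threefold range.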

[6] = target: T2, Somatostatin receptor type 5 (Homo sapiens, UniProt P35346); experiment: Displacement of (3-125I-Tyr11)-SRIF-28 from human SSTR5 expressed in CHO-K1 cell membranes by filtration binding assay
[7] = target: Voltage-gated inwardly rectifying potassium channel KCNH2 (Homo sapiens, UniProt Q12809); experiment: Inhibition of MK-499 binding to human ERG
[8] = target: T2, Somatostatin receptor type 5; experiment: Antagonist activity at human SSTR5 expressed in CHO-K1 cell membranes assessed as reduction in SST-28-induced inhibition of forskolin-stimulated cAMP accumulation by LANCE assay; type: functional, cell-based
[9] = tested on: Mus musculus; experiment: Drug uptake in mouse whole blood at 30 mg/kg, po measured at […]
[10] = tested on: Mus musculus; experiment: Antidiabetic activity in HFD fed C57BL/6N mouse assessed as decrease in blood glucose AUC at 30 mg/kg administered as single oral dose pretreated for 60 mins followed by glucose challenge measured after 120 mins by OGTT; type: functional; design: scale not given: the % may be the effect or the level left
In short: (§2)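 Male C57BL/6 mice were fed HFD (D12492) for 21 days, n=3. Compound was given orally 1 h before an oral glucose load, and blood glucose was followed over 0-120 min. Read-out is the decrease in glucose AUC versus vehicle.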

[11] = target: Somatostatin receptor type 3 (Homo sapiens, UniProt P32745); experiment: Antagonist activity at human SSTR3 expressed in CHO-K1 cell membranes; type: functional, cell-based; in short: as §1
[12] = tested on: Mus musculus; experiment: Antidiabetic activity in HFD fed C57BL/6N mouse assessed as decrease in blood glucose AUC at 10 mg/kg administered as single oral dose pretreated for 60 mins followed by glucose challenge measured after 120 mins by OGTT; type: functional; design: scale not given: the % may be the effect or the level left; in short: as §2

Chain of Voltage-gated inwardly rectifying potassium channel KCNH2 (Q12809 whole entry): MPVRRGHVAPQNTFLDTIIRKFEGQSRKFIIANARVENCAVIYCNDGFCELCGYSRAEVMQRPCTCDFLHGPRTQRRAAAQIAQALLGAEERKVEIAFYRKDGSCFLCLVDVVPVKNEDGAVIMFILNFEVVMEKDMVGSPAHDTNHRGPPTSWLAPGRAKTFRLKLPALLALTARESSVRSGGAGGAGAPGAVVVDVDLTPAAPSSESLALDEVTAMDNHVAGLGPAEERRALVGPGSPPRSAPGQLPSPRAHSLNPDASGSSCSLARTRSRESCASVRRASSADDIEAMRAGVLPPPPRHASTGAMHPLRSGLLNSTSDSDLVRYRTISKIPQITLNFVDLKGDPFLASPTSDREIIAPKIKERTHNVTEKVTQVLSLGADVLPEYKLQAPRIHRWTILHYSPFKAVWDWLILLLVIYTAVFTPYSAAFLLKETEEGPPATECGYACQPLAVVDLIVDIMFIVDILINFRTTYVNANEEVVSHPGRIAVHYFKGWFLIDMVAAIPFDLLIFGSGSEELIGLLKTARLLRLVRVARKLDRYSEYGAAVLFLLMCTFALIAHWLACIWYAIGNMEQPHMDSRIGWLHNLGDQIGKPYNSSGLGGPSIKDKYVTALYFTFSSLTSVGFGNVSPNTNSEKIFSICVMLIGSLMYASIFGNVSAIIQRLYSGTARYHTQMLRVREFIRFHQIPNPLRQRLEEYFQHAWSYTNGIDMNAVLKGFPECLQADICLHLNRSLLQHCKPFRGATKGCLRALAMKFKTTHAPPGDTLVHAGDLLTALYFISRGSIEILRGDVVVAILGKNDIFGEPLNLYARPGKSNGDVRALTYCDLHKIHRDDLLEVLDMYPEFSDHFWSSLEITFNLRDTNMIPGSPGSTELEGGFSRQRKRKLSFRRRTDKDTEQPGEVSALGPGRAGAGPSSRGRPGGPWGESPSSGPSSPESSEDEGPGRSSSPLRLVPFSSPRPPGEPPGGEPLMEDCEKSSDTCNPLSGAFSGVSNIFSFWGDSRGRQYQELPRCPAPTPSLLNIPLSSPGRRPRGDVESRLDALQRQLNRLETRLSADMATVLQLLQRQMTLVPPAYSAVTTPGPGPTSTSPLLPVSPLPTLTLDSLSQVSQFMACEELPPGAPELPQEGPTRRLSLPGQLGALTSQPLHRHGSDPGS
T2 sequence (P35346 whole entry): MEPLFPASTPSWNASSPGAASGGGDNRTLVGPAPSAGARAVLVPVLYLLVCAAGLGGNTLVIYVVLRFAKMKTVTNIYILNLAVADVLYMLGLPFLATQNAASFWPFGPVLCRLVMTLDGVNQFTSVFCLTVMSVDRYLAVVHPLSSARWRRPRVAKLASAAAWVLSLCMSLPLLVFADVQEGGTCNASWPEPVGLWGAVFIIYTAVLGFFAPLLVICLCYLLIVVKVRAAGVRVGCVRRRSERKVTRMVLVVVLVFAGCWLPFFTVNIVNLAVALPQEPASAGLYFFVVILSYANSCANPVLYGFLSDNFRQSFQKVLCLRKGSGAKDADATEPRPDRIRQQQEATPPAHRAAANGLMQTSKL
Chain of Somatostatin receptor type 1 (P30872 whole entry): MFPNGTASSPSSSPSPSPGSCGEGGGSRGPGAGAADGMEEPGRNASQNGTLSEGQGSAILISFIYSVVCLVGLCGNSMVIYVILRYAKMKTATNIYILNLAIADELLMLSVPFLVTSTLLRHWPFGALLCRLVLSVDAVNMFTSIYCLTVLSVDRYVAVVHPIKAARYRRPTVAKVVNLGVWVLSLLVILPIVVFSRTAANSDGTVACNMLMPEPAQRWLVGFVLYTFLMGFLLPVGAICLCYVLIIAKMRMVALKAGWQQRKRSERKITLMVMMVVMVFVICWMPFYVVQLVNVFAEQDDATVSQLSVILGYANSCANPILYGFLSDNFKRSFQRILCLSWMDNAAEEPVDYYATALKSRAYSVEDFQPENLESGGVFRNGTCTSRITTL
Chain of Somatostatin receptor type 3 (P32745 whole entry): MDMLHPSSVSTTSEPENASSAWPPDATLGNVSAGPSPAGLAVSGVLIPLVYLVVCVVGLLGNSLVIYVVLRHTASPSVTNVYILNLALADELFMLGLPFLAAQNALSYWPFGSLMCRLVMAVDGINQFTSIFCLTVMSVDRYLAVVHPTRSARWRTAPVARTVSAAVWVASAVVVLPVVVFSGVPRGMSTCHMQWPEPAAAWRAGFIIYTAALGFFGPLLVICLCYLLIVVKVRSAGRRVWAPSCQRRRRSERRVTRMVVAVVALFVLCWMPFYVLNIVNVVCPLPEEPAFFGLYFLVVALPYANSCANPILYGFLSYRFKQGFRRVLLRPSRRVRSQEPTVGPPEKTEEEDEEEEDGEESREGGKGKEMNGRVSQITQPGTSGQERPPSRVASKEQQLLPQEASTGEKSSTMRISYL

Compound	IC50 [1] [nM]	bioavailability [2] [%]	half-life [3] [h]	IC50 [4] [nM]	IC50 [5] [nM]	IC50 [6] [nM]	IC50 [7] [nM]	IC50 [8] [nM]	concentration at […] [9] [nM]	Activity [10] [%]	IC50 [11] [nM]	Activity [12] [%]
CCOc1cc(CN2CC[C@H]3C(Nc4nc5ccc(C(=O)O)cc5o4)CC[C@H]32)cc(OCC)c1-c1ccc(F)cc1 (relative stereo)	6.1	48	1.7	16	6000	2.5	15000	4.5	760	56		
CCOc1cc(CN2CCC(Oc3nccc(Cl)n3)CC2)cc(OCC)c1-c1ccc(F)cc1				13		21		73				
CCOc1cc(CN2CCC3(CC2)CCN(S(=O)(=O)c2cccnc2)CC3)cc(OCC)c1-c1ccc(F)cc1						13	210	26				
CCOc1cc(CN2CCC(c3ncc(-c4ccc(F)cc4)[nH]3)CC2)cc(OCC)c1-c1ccc(F)cc1	98			2.7		7.6	260	247			119	
CCOc1cc(CN2CCC(NC(=O)c3cncc(C)c3)CC2)cc(OCC)c1-c1ccc(F)cc1	2.7			1	< 300	1.3	1690	3.1				87
CCOc1cc(CN2CCC3(CC2)CC(Cc2ccc(F)cc2)C(=O)O3)cc(OCC)c1-c1ccc(F)cc1 (racemic)				2.5		1.6		67				
CCOc1cc(CN2CCC(C3CCN(S(=O)(=O)c4ccccc4)CC3)CC2)cc(OCC)c1-c1ccc(F)cc1	28	13		0.8		0.7	220	8.6	92	60		
CCOc1cc(CN2CCC(COc3cccc4cccnc34)CC2)cc(OCC)c1-c1ccc(F)cc1	7.1			0.6		2.9	210	67.8				
CCOc1cc(CN2CCC3(CC2)NC(=O)NC3=O)cc(OCC)c1-c1ccc(F)cc1	7.4			32		83	25000	110	460	54		
